Here are results for 6 molecules from PMC9371711 (Proceedings of the National Academy of Sciences of the …, 2022).

Series [1] relates to 8MG, TB26, TB77 GBM cells. Kind of series: Growth of AT2R-expressing GBM cells with AngII and antagonists, low serum. It is filed as cell-based, human. Particulars: 1% FBS, 6 d; for effect of antagonist on AngII-enhanced growth: antagonist 10 μM + 10 nM AngII. The essentials: (§1)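 Cells in 1% FBS received 10 nM AngII, AT1R or AT2R antagonists at 10 μM, each antagonist plus AngII, or both antagonists together. Established lines were read by SRB staining and primary cultures by CCK8, 6 d posttreatment. Values are mean absorbance normalised to untreated control ± SEM. Groups were compared by ANOVA with Tukey's test.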

In series [2] the test system is TB77 cells. Kind of series: RNA sequencing, whole-transcriptome analysis. It counts as cell-based, human. Particulars: 30 µM, 24 h; for number of differentially expressed genes vs untreated control: P < 0.01; for number of unique differentially expressed genes: not shared with the other antagonist.
A further series has as its target AT2R. Particulars: cited from earlier work; for Kd: read-out: KD (Dissociation constant) for AT2R.
A further series has as its system rat AT1R. The note with it: read-out: IC50 at rat AT1R; cited from earlier work.
A further series relates to GBM59. Description: TMZ sensitivity of primary GBM cells, SRB. The note with it: TMZ 2-512 μM, 10% FBS, SRB after 9 days. It is filed as cell-based, human.
The subject of series [3] is TB77 cells. Kind of series: TB77 proliferation, CCK8. It counts as cell-based, human. Particulars: 1, 10, 30 μM, 1% serum, CCK8 9 d posttreatment; P = 0.0011.
Series [4] deals with TB26, TB43, TB48, GBM59, GBM96 primary GBM cultures. Kind of series: Proliferation of AGTR2-expressing primary GBM cultures, CCK8. It is filed as cell-based, human. Particulars: GBM59, 1% serum, CCK8 9 d. Put shortly:
(§2)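 Primary GBM explants in 1% serum were exposed to test compound at 1, 10 and 30 μM. Viability was read by CCK8 9 d posttreatment. Values are mean A450 normalised to untreated control ± SEM.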

The subject of a further series is GBM31. Description: Proliferation of GBM31. It counts as cell-based, human. Particulars: 1, 10, 30 μM, 1% serum, CCK8 9 d. Put shortly: as §2
For series [5], the system named is TB48, TB77, GBM96 spheroids. Kind of series: 3D spheroid growth, CCK8. It is filed as cell-based, human. The note with it: 10, 30, 50 μM, CCK8 9 d posttreatment. The essentials: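 TB48, TB77 and GBM96 primary cells grown as 3D spheroids were exposed to test compound at 10, 30 and 50 μM. Growth was read by CCK8 9 d posttreatment. Values are mean A450 normalised to untreated control ± SEM. Groups were compared by ANOVA with Tukey's test.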

For another series, the system named is GBM96 spheroids. Description: Spheroid invasion in 50% Matrigel. It is filed as cell-based, human. Particulars: GBM96, dose-dependent, area covered by invading cells. Put shortly: (§3)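 Primary-cell spheroids were embedded in 50% Matrigel and exposed to test compound. Invasion was followed over time as the area covered by invading cells, by image thresholding. Values are mean area in pixels ± SEM. Groups were compared by ANOVA with Tukey's test.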

A further series relates to TB48 spheroids. Description: Spheroid invasion in 50% Matrigel. It is filed as cell-based, human. The note with it: TB48, 30 μM. Put shortly:
as §3

Another series relates to hCMEC/D3. Kind of series: Endothelial cell tube formation with GBM-conditioned media. Particulars: 6-h incubation with media of TB77 treated with 30 μM EMA401. It is filed as cell-based, human. Put shortly: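 Conditioned media came from untreated TB77 cells or TB77 treated with 10 μM AT1R antagonist and 30 μM test compound. hCMEC/D3 endothelial cells were incubated in these media for 6 h. Read-outs were total segment length (pixels) and number of meshes, as mean ± SEM. Groups were compared by ANOVA with Tukey's multiple comparisons.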

Series [6] concerns TB77 cells. Description: Muse Annexin V & Dead Cell Assay. It counts as cell-based, human. The note with it: 10, 30, 50 μM; 24, 48, 72 h; time and dose dependent.
Series [7] relates to TB77 cells. Description: Cell cycle, propidium iodide flow cytometry. It is filed as cell-based, human. Particulars: 10, 30, 50 μM. (In flow cytometry, cells or beads pass a laser one at a time.)
Series [8] concerns caspase-3/7 in TB77 cells. Description: Caspase-Glo 3/7 Assay. It is filed as cell-based, human. Particulars: 30 μM.
Series [9] has as its system TB43, TB48, GBM59, GBM96 primary GBM cultures. Description: Proliferation of primary GBM cultures with EMA401, A3E, TMZ, CCK8. It is filed as cell-based, human. Particulars: for sensitivity of GBM96: GBM96 (lacks AGTR1), A3E 10 μM.
The nature of series [10]: In vivo brain biodistribution, LC-MS/MS. The arrangement: species or system C57BL/6 mice. Particulars: i.v., 30 min after dosing.
The conditions of series [11]: cited from earlier work.
Series [12] deals with U87-GFP/luc tumors. Kind of series: Subcutaneous U87-GFP/luc xenograft model of GBM. It counts as in vivo, NSG mice. Put shortly: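 2 × 10⁶ U87-GFP/luc cells were injected into the flanks of NSG mice. Once tumours were established, mice were randomised to test compound, comparators or vehicle (PBS, 5% DMSO, 5% solutol), n = 7–9 per group, and treated for 21 d. Tumour volume and final tumour weight are reported as mean ± SEM.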

The subject of series [13] is U87-GFP/luc tumors. Kind of series: Orthotopic. It counts as in vivo, BALB/c nude mice. Put shortly: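 2 × 10⁵ U87-GFP/luc cells were implanted into the right cerebral cortex. After 7 d, mice were randomised to test compound or vehicle (PBS, 5% DMSO, 5% solutol), n = 6 each, dosed daily i.p. for 14 d. IVIS bioluminescence was imaged twice weekly and body weight tracked. Tumour sections were scored for H&E tumour area, fluorescent integrin β3 intensity and TUNEL intensity.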

The subject of another series is TB82. Description: Growth of GBM cells expressing AT1R but not AT2R with AngII, low serum. It counts as cell-based, human. Particulars: 10 nM AngII, 1% FBS, 6 d. The essentials: as §1

Turning to `Cc1cc(Cn2cnc3c2C[C@@H](C(=O)O)N(C(=O)C(c2ccccc2)c2ccccc2)C3)ccc1N(C)C` [PD123319], in series [1] (10 μM, significant in 8MG and TB77), the “proliferation in the absence of exogenous AngII” value is recorded as “inhibited the proliferation”. In addition, the “effect of antagonist on AngII-enhanced growth” value in [1] was “blocked the enhanced growth”. Besides, in the series with TB77 cells [2], the “number of differentially expressed genes vs untreated control” value is on record as 2,195 genes and the “number of unique differentially expressed genes” value is recorded as 908 genes. For the same molecule, the Kd (as a rule, a measure of binding affinity in units of concentration) at AT2R is 0.0717 µM. Moreover, the IC50 (commonly the concentration that inhibits the measured activity by half) in the series on rat AT1R was 210 µM.
In the case of `Cn1nnc2c(C(N)=O)ncn2c1=O` [TMZ, temozolomide], in the series on GBM59, the “sensitivity of GBM59 to TMZ” value is reported as “insensitive”.
Take `COc1ccc2c(c1OCc1ccccc1)C[C@@H](C(=O)O)N(C(=O)C(c1ccccc1)c1ccccc1)C2` [EMA401]: the “growth inhibition compared with PD123319” value in the series on TB77 cells [3] was “significantly more potent growth inhibition than PD123319”. Further, the “growth inhibition of TMZ-insensitive GBM59” value in series [4] is listed as “efficiently inhibited”. The “sensitivity of GBM31 to growth inhibition” value with GBM31 is reported as “insensitive”. The spheroid growth sensitivity result in [5] was “sensitive”. Besides, the spheroid invasiveness entry with GBM96 spheroids was “significantly reduced the invasiveness”. The spheroid invasiveness result in the series on TB48 spheroids was “significantly reduced”. Besides, the “total segment length of endothelial tubes” value in the series with hCMEC/D3 is listed as “significantly reduced”. In addition, in the series with TB77 cells [2], the “number of differentially expressed genes vs untreated control” value was 5,498 genes and the “number of unique differentially expressed genes” value is reported as 4,211 genes. In the series on TB77 cells [2] (RNA-seq), the “down-regulation of FGF18” value amounted to 2.7 fold, the “down-regulation of G6PD” value is recorded as 1.26 fold, the “down-regulation of PDK2” value is reported as 1.29 fold and the “down-regulation of PDK4” value amounted to 1.29 fold. In the series with TB77 cells [2] (RNA-seq), the “down-regulation of PIDD1” value turned out to be 1.3 fold, the “down-regulation of TKT” value is given as 1.33 fold, the “up-regulation of CASP3” value is 1.43 fold and the “up-regulation of MAP2K3” value came to 1.7 fold. In addition, in the series with TB77 cells [2] (RNA-seq), the “up-regulation of NFKB2” value was 1.5 fold, the “up-regulation of RelB” value is recorded as 2.4 fold and the “up-regulation of TNFRSF21” value is reported as 1.5 fold. Further, the early apoptotic cells result in the series on TB77 cells [6] is “significant increase in early apoptotic cells”. Moreover, the cell-cycle parameters entry with TB77 cells [7] was “No changes in cell-cycle parameters”. In addition, the “enhancement of caspase-3/7 activation” value in series [8] (24 h, luminescence, P < 0.0001) is listed as 30%. Also, the caspase-3/7 activation entry in series [8] (48 h) is on record as “returned to baseline levels”. Further, the “antiproliferative potency compared with TMZ” value in series [9] (EMA401 30 μM, TMZ 30 μM, 1% serum, CCK8 9 d) is on record as “greater potency than TMZ”. Also, the “sensitivity of GBM96” value in [9] (EMA401 30 μM) is “especially sensitive”. The “EMA401 metabolite (peak at 3.7 min, m/z 314) in brain samples” value in series [10] was “a metabolite was identified”. Also, in the series with rat AT1R, the IC50 is 408 µM. For the same molecule, the blood-brain barrier penetration entry in series [11] was “inability of EMA401 to penetrate the blood–brain barrier”.
For `CCCCc1nc(Cl)c(CO)n1Cc1ccc(-c2ccccc2-c2nn[nH]n2)cc1` [losartan], the “effect of antagonist on AngII-enhanced growth” value in [1] was “no effects were observed”.
`COc1ccc2c(c1OCc1ccccc1)C[C@@H](C(=O)OCC(=O)NCCCC[C@H](NC(=O)CNC(=O)[C@H](CCCNC(=N)N)NC(=O)[C@H](CO)NC(=O)CNC(=O)CNC(=O)[C@H](Cc1ccc(O)cc1)NC(=O)[C@H](Cc1ccccc1)NC(=O)[C@H](Cc1ccccc1)NC(=O)[C@@H](NC(=O)COC(=O)[C@@H]1Cc3c(ccc(OC)c3OCc3ccccc3)CN1C(=O)C(c1ccccc1)c1ccccc1)[C@@H](C)O)C(=O)N[C@@H](CCCNC(=N)N)C(=O)N[C@@H](CC(N)=O)C(=O)N[C@@H](CC(N)=O)C(=O)N[C@@H](Cc1ccccc1)C(=O)N[C@@H](CCCCNC(=O)COC(=O)[C@@H]1Cc3c(ccc(OC)c3OCc3ccccc3)CN1C(=O)C(c1ccccc1)c1ccccc1)C(=O)N[C@H](C(=O)N[C@@H](CCC(=O)O)C(=O)N[C@@H](CCC(=O)O)C(=O)N[C@@H](Cc1ccc(O)cc1)C(=O)O)[C@@H](C)O)N(C(=O)C(c1ccccc1)c1ccccc1)C2` [A3E]: the “antiproliferative effect compared with EMA401” value in series [9] (A3E 10 μM vs EMA401 30 μM, 1% serum, CCK8 9 d) is reported as “equivalent inhibition to native EMA401 at a three-fold lower dose”. Moreover, the “sensitivity of GBM96” value in series [9] (EMA401 30 μM) was “especially sensitive”. In series [10], the “EMA401 metabolite (peak at 3.7 min, m/z 314) in brain samples” value is “not detected”. Besides, the “tumor size, volume and weight vs vehicle- or EMA401-treated groups” value with U87-GFP/luc tumors [12] (A3E 25.88 mg/kg i.p. daily, 21 d, NSG mice) is given as “significantly smaller size”. The “efficacy compared with TMZ” value in the series on U87-GFP/luc tumors [12] (A3E 25.88 mg/kg, TMZ 30 mg/kg, i.p. daily) was “slightly more effective than TMZ, though this was not significant”. In the series with U87-GFP/luc tumors [13] (A3E 25.88 mg/kg i.p. daily for 14 d, bioluminescent imaging (IVIS), n = 6), the “reduction of tumor size vs vehicle control” value is on record as 40%. Moreover, the “integrin β3 staining (angiogenesis) of tumor sections” value with U87-GFP/luc tumors [13] (n = 2, P = 0.17) is on record as “reduction in integrin-β3 staining”. The “apoptosis, TUNEL assay of tumor sections” value with U87-GFP/luc tumors [13] (n = 3, P = 0.056) was “apoptosis was enhanced”. Moreover, the “tumor area, H&E staining, vs saline group” value with U87-GFP/luc tumors [13] (n = 5, P = 0.084) is recorded as “consistently smaller”. Moreover, in the series with U87-GFP/luc tumors [13] (subcutaneous or intracranial models, no significant weight loss over the study), the “toxicity by body weight” value is given as “no detectable toxicity”.
“angiotensin II (DRVYIHPF; Angiotensin-2; UniProt P01019 25-32, looked up) [AngII]”: in series [1] (10 nM AngII, SRB or CCK8), the “cell growth with exogenous AngII” value is listed as “significantly enhanced”. In the series on TB82, the “cell growth with exogenous AngII” value is reported as “minimally increased”. In addition, in the series with AT2R, the “selectivity for AT2R over AT1R” value was 10 fold and the Kd is 0.0016 µM.
